Test results published in ChEMBL document CHEMBL4665801, “Pyrazole-Based Lactate Dehydrogenase Inhibitors with Optimized Cell Activity and Pharmacokinetic Properties” (J Med Chem, 2020).
The source made the active and inactive calls. Unless noted, no cut-off for these calls is given here.

What was measured:
[1] = In vivo inhibition of LDH in human A673 cells xenografted athymic nude CrTac:NCr-Foxn1nu mouse assessed as reduction in tumor LDH activity at 50 mg/kg, iv after 6 hrs by UV-VIS spectrometric method relative to control; format: functional
Summary of the method: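 Female athymic nude mice carried SQ A673 flank xenografts (2 million cells) and received a single IV dose of 50 mg/kg in PBS-based vehicle. Four mice per time point were sacrificed at 1, 3, 6 and 24 h. Frozen tumor (10–50 mg) was pulverized and lysed in PBS pH 7.4 with 0.1% Triton X-100 on ice for 1 h. Cleared lysate (10–20 μg) was assayed with 10 mM pyruvate and 0.3 mM final NADH, reading NADH oxidation at 340 nm at 37 °C.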

[2] = Volume of distribution at steady state in CD-1 mouse at 10 mg/kg, iv and measured up to 24 hrs by LC/MS-MS analysis; format: ADME, organism-based; settings: in vivo
Summary of the method: (§1)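 Male CD1 mice, about 6–8 weeks old and 20–30 g, received 10 mg/kg IV in 0.1 M NaOH in PBS adjusted to pH 7–8.5, made fresh on the day of dosing. Three mice per cohort. Blood was taken from the dorsal metatarsal vein at 5, 15, 30 min and 1, 2, 4, 8, 12, 24 h into heparin tubes. Plasma was spun at 4 °C, stored at –75 °C and analysed by LC–MS/MS. For IV dosing Cmax = C0.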

[3] = AUClast in CD-1 mouse at 10 mg/kg, iv and measured up to 24 hrs by LC/MS-MS analysis; format: ADME, organism-based; design: route intravenous, dose 10 mg/kg, time <=24; settings: in vivo; summary of the method: as §1
[4] = Cmax in CD-1 mouse at 10 mg/kg, iv and measured up to 24 hrs by LC/MS-MS analysis; format: ADME, organism-based; design: route intravenous, dose 10 mg/kg, time <=24; settings: in vivo; summary of the method: as §1
[5] = Terminal half life in CD-1 mouse at 10 mg/kg, iv and measured up to 24 hrs by LC/MS-MS analysis; format: ADME, organism-based; settings: in vivo; summary of the method: as §1
[6] = molecular target: Voltage-gated inwardly rectifying potassium channel KCNH2 (Homo sapiens, UniProt Q12809); assay: Inhibition of human ERG by patch clamp method; settings: dose >10 µM
Chain of Voltage-gated inwardly rectifying potassium channel KCNH2 (Q12809 whole entry): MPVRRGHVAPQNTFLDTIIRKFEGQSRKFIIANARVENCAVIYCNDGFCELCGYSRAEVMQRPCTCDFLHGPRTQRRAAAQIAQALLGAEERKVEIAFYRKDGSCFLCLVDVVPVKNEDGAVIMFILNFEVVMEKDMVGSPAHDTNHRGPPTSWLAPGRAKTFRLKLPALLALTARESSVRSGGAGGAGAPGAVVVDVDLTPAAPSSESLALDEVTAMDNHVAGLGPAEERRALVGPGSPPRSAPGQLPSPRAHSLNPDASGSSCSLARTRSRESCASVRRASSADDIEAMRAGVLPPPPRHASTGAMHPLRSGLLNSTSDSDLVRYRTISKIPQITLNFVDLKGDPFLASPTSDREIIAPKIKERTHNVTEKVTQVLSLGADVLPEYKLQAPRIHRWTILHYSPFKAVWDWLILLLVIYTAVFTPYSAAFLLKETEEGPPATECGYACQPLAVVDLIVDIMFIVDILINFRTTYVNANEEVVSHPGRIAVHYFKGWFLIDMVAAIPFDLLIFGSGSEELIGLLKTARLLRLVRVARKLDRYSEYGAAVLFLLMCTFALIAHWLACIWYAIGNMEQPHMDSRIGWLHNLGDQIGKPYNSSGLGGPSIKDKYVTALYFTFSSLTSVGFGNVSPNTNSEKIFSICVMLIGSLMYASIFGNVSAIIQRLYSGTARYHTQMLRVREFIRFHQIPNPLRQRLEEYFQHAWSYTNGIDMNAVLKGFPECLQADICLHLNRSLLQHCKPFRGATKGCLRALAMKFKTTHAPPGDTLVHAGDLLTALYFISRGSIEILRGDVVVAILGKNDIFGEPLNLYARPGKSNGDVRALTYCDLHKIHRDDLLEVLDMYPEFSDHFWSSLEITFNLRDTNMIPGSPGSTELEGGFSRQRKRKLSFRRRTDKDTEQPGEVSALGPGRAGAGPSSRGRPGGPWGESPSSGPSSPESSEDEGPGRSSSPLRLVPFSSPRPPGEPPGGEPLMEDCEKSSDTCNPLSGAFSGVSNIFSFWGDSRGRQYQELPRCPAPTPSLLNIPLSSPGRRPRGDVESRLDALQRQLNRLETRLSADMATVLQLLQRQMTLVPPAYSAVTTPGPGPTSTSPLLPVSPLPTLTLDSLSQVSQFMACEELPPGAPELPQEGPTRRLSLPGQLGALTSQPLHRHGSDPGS

Cytochrome P450 = assay: Induction of CYP450 (unknown origin) at 10 uM; format: ADME, protein assay; settings: human
[7] = Half life in mouse plasma; format: ADME, cell-free
Summary of the method: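 Stability in mouse plasma was followed at five time points, with T1/2 derived from parent remaining.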

[8] = molecular target: T1, L-lactate dehydrogenase A chain (Homo sapiens, UniProt P00338); assay: Inhibition of LDHA in human A673 cells assessed as decrease in lactate production incubated for 2 hrs by lactate oxidase-coupled fluorescence based assay; format: cell-based
A673 = assay: Cytotoxicity against human A673 cells assessed as reduction in cell viability after 48 hrs by CellTiter-Glo assay; format: functional, cell-based; settings: A673, 48 h
[9] = molecular target: T1, L-lactate dehydrogenase A chain; assay: Inhibition of LDHA in human MIA PaCa-2 cells assessed as decrease in lactate production incubated for 2 hrs by lactate oxidase-coupled fluorescence based assay; format: cell-based
MIA PaCa-2 = assay: Cytotoxicity against human MIA PaCa-2 cells assessed as reduction in cell viability after 48 hrs by CellTiter-Glo assay; format: functional, cell-based; settings: MIA PaCa-2, 48 h
[10] = molecular target: T1, L-lactate dehydrogenase A chain; assay: Inhibition of GS[HiBiT]GS-tagged LDHA (unknown origin) expressed in HEK-293T cells measured after 1 hr by […]; format: cell-based
Summary of the method: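 HEK293T cells were transiently transfected for 24 h with CMV-driven LDHA carrying a C-terminal GS[HiBiT]GS tag, then reseeded at 2500 cells/well in DPBS with Ca/Mg and 1 g/L glucose. […] Cells were lysed with NP40, and 11S (100 nM final) plus furimazine was added.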

[11] = molecular target: T1, L-lactate dehydrogenase A chain; assay: Binding affinity to human His-tagged LDHA by SPR analysis
Summary of the method: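 SPR on a Mass-1 instrument gave K_D and k_off. Residence time τ was calculated as 1/k_off (s⁻¹).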

[12] = molecular target: L-lactate dehydrogenase B chain (Homo sapiens) (UniProt P07195); assay: Inhibition of recombinant human LDHB using sodium pyruvate as substrate preincubated for 5 mins followed by diaphorase/resazurin addition and measured after 20 mins by fluorescence based assay
Chain of L-lactate dehydrogenase B chain (Homo sapiens) (P07195 2-334 limits assumed): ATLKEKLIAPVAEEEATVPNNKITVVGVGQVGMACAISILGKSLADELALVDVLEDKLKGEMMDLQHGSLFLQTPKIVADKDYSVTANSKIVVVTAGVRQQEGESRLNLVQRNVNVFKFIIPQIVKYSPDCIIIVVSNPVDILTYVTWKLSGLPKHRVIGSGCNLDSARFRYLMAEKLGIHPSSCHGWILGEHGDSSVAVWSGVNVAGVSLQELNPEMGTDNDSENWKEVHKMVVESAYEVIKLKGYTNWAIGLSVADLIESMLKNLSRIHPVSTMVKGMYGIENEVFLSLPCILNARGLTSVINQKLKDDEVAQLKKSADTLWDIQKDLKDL

[13] = molecular target: T1, L-lactate dehydrogenase A chain; assay: Inhibition of LDHA in human A673 cells assessed as decrease in extracellular acidification rate at 0.5 to 5 uM preincubated for 1 hr followed by glucose/oligomycin/2-DG addition at 48 mins by seahorse XF GST based assay; format: cell-based; settings: dose microM 0.5-5, time 108.0 min
Summary of the method: (§2)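 A673 cells in DMEM with 10% FBS were plated 24 h ahead, then switched to Seahorse basic DMEM with 2 mM glutamine, pH 7.4, and held 1 h at 37 °C without CO2. ECAR was recorded after inhibitor injection at increasing concentrations. At 48 min, glucose (10 mM final), oligomycin (1 μg/mL final) and 2-DG (50 mM final) were injected in sequence.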

Homo sapiens = organism: Homo sapiens; assay: Inhibition of LDH in human A673 cells assessed as decrease in extracellular acidification rate at 0.5 to 5 uM preincubated for 1 hr followed by subsequent injections of glucose/oligomycin at 48 mins by seahorse XF GST based assay; format: cell-based; settings: dose microM 0.5-5, time 108.0 min; summary of the method: as §2
[14] = Half life in human liver microsomes at 1 uM in presence of NADPH by LC-MS/MS; format: ADME, Microsome
Summary of the method: (§3)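 Time-course stability in human or mouse liver microsomes, or mouse hepatocytes, in the presence of NADPH and UDPGA. Parent compound was monitored at five time points to derive T1/2.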

[15] = Half life in mouse liver microsomes at 1 uM in presence of NADPH by LC-MS/MS; format: ADME, Microsome; summary of the method: as §3
[16] = Half life in human liver cytoplasm; format: ADME, subcellular
[17] = Half life in mouse liver cytoplasm; format: ADME, subcellular
[18] = Half life in rat liver cytoplasm; format: ADME, subcellular
[19] = Metabolic stability in rat hepatocytes; format: ADME, cell-based, Hepatocyte
[20] = Metabolic stability in dog hepatocytes; format: ADME, cell-based, Canis lupus familiaris, Hepatocyte
[21] = Metabolic stability in mouse hepatocytes; format: ADME, cell-based, Hepatocyte; summary of the method: as §3
[22] = Permeability of compound at pH 7.4 incubated for 30 mins by PAMPA; format: ADME; settings: pH 7.4, 0.5 h
Summary of the method: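 Stirred double-sink PAMPA with GI-tract lipid/dodecane membrane, pH 7.4 on both sides. Compound was diluted from 10 mM DMSO stock to 0.05 mM (0.5% DMSO final), with 30 min permeation at room temperature. Donor and acceptor were read by UV. Results in 10⁻⁶ cm/s.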

[23] = Permeability of compound at pH 7.4 […] incubated for 1 hr by PAMPA-BBB assay; format: ADME; settings: pH 7.4, 1 h
Summary of the method: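 Double-sink PAMPA with 10% porcine brain lipid extract in phospholipid/alkane membrane. 10 mM DMSO stocks were diluted to 0.05 mM at pH 7.4 and stirred 1 h at room temperature. Donor and acceptor were quantified by UV against reference and blank. Results in 10⁻⁶ cm/s.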

[24] = Kinetic aqueous solubility of the compound in pH 7.4 PBS buffer at 150 uM measured after 6 hrs by shake flask method; format: physicochemical; settings: read-out: Kinetic_solubility
Summary of the method: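 μSOL kinetic solubility. 10 mM DMSO stocks were diluted with 1-propanol cosolvent to 150 μM final in aqueous pH 7.4 and equilibrated 6 h at room temperature. After filtration, filtrate concentration was read by UV absorbance against a 17 μM reference.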

[25] = Protein binding in mouse plasma assessed as free fraction; format: ADME, cell-free

Compound	inhibition in vivo at 50 mg/kg [1] [%]	Vdss [2] [L/kg]	AUClast [3] [ng·h/mL]	Cmax [4] [ng/mL]	beta t1/2 [5] [h]	INH [6] [µM]	Activity (Cytochrome P450)	t1/2 [7] [h]	IC50 [8] [nM]	IC50 (A673) [nM]	IC50 [9] [nM]	IC50 (MIA PaCa-2) [nM]	IC50 [10] [nM]	Kd [11] [nM]	inhibition [12]	inhibition [13]	inhibition (Homo sapiens)	half-life at 1 µM [14] [h]	half-life at 1 µM [15] [h]	half-life [16] [h]	further results
Cc1ccc(C#Cc2cccc(-c3nn(-c4nc(C(=O)O)cs4)c(CC4CC4)c3Cc3ccc(S(N)(=O)=O)c(F)c3)c2)s1	80	1.7	16530	33800	5.3	> 10	Not Active	> 4	760	105	367	347	119	0.0634	Active	Active	inactive	> 2	> 2	> 2	half-life [17]: > 2 h; half-life [18]: > 2 h; half-life [19]: > 2.5 h; half-life [20]: > 2.5 h; half-life [21]: > 2.5 h; permeability [22]: 2.2 10^-6 cm/s; permeability [23]: 9.6 10^-6 cm/s; solubility kinetic at 6 h, 150 µM [24]: > 70 µg/mL; Fu [25]: 4.4%
Cc1ccc(C#Cc2cc(-c3nn(-c4nc(C(=O)O)cs4)c(CC4CC4)c3Cc3ccc(S(N)(=O)=O)c(F)c3)ccc2F)s1	60	1.79	10570	41800	5.2	> 10	Not Active	> 4	873	119	403	257	106	0.0667	Active	Active	inactive	> 2	> 2	> 2	half-life [17]: > 2 h; half-life [18]: > 2 h; half-life [19]: > 2.5 h; half-life [20]: > 2.5 h; half-life [21]: > 2.5 h; permeability [22]: 10.4 10^-6 cm/s; permeability [23]: 16 10^-6 cm/s; solubility kinetic at 6 h, 150 µM [24]: > 70 µg/mL; Fu [25]: 0.7%
